Here are results for 80 molecules from PubChem BioAssay AID624038 (The Scripps Research Institute Molecular Screening Center, 2012).

Each structure is given as a SMILES string. Where “and” joins values, the source holds several entries; their conditions need not be identical. Equal values may be shown once. Among all 360,000 compounds or so, about 1,100 (0.31%) were called active.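 The calls were made as follows: active = activation above the run cutoff, the mean activation of all test compounds plus 3 SD (cut at about 18% in these data); inactive = the rest.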 The entries come from a sample that favours actives as a whole. A structure can be active in one record and inactive in another.

In the assay the target is Muscarinic acetylcholine receptor M5 (Homo sapiens) (UniProt P08912). Kind of assay: CHRM5 PAMs potentiating acetylcholine calcium signal – CHO-K1 cells, Fluo-8 calcium fluorescence, primary screen (AID 624038). The following applies: CHO-K1 hM5, Fluo-8 calcium, ACh EC20 PAM; at 3 µM; stronger effect = higher value; 0% = ACh EC20, 100% = ACh EC100. The procedure, abridged: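 Test system: CHO-K1 hM5 cells / Doses: single-point, 3 µM nominal / Times: Post-acetylcholine fluorescence recording 140 s / Technique: Fluo-8 calcium fluorescence / Measure: Max/basal fluorescence ratio as % of EC20–EC100 ACh window / Benchmarks: low control EC20 acetylcholine (0%), high control EC100 acetylcholine (100%) / Replicates: one well per compound, no replicates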
Chain of Muscarinic acetylcholine receptor M5 (Homo sapiens) (P08912 whole entry, looked up): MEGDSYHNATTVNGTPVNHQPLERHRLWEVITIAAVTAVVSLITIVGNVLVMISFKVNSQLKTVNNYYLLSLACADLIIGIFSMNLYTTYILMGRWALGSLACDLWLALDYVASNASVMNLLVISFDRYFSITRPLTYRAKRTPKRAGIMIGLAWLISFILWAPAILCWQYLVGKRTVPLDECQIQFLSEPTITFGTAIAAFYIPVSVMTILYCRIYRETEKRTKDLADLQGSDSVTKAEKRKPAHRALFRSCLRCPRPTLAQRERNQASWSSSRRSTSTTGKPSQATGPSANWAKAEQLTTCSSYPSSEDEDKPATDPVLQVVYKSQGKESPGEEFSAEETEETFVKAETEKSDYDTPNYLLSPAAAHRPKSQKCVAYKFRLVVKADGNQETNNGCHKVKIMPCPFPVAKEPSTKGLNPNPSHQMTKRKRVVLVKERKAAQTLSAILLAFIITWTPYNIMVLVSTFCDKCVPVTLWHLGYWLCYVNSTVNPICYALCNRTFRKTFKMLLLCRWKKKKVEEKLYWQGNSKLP
For `CSc1ncc(C(=O)NCCCc2ccccc2)c(C)n1`, the activation is -2.95% (inactive).
Take `O=C(COC(=O)c1ccco1)Nc1ccc(Cl)cn1`: the activation is 4.61% (inactive).
Consider `CCN(C(=O)CSc1nnc(-c2ccncc2)o1)c1ccccc1`, for which the activation was -1.49% (inactive).
For `CCC(NC(=O)c1ccccc1NC(=O)c1ccccc1)C(=O)NNC(=O)CSc1nc2ccccc2o1` (stereo not given) the value was -8.71% (inactive); for `COc1cc(C2C3=C(CCCC3=O)OC3=C2C(=O)CCC3)ccc1OCC(=O)Nc1ccccc1`, -5.18% (inactive); for `COc1ccc(NC(=O)CNC(=O)Cn2ccc3ccccc3c2=O)c(OC)c1`, 0.07% (inactive).
For `O=C(NC1=NCCS1)c1ccc(Cl)s1`, the activation is 2.85% (inactive).
On to `COc1ccc(C(C(=O)NC2CCCCC2)N(C(=O)CCl)c2ccccc2Cl)cc1` (stereo not given), for which the activation was 28.1% (active).
`COc1ccccc1N(C)C(=O)c1cc(S(=O)(=O)N2CCc3ccccc32)cn1C`: the activation is -2.97% (inactive).
Take `O=C(NC(=S)N1CCCCC1c1cccnc1)c1ccccc1` (stereo not given): the activation was 5.16% (inactive).
Consider `Cc1nn(Cc2ccc(Cl)c(Cl)c2)c(C)c1NC(=O)c1cc(C2CC2)on1`, for which the activation is -11.4% (inactive).
Regarding `Cc1nn(Cc2ccc(F)cc2)c(C)c1NC(=O)c1cccnc1Cl`, the activation is 24.4% (active).
As for `CCOc1ccc(C(=O)CCC(=O)Nc2ccncc2)cc1`, the activation was -11.9% (inactive).
In the case of `CCOC(=O)c1cnc(-n2nc(C)cc2C)nc1-n1nc(C)cc1C`, the activation is 37.3% (active).
For `CCCCNC(=O)OC1CC2CC1[C@H]1CCCCN1C2=O` (stereo not given in full) the value was 0.25% (inactive); for `CCOC(=O)c1c(NC(=O)NC(C)(C)C)sc2c1CCN(C)C2`, -2.43% (inactive); for `COC(=O)Cc1nc2c(N)nc(N)nc2[nH]c1=O`, 5.33% (inactive).
On to `COCCNC(=O)C1CCCN(Cc2ccccc2Cl)CC1` (stereo not given), for which the activation is 0.83% (inactive).
With `O=C(CS(=O)(=O)c1ccccc1)Nc1ccc(S(=O)(=O)Nc2ccccn2)cc1`, the activation was -5.27% (inactive).
For `COc1cc(OC)cc(C(=O)NCC(=O)OCC(=O)NC(C)CCc2ccccc2)c1` (stereo not given) the value was 21.1% (active); for `CCc1nnc(NS(=O)(=O)c2ccc(NC(=S)NC(=O)/C=C/c3cccs3)cc2)s1`, 2.07% (inactive).
Take `CCOC(=O)c1cnc(-n2nc(C)cc2C)nc1NNc1cc(C)nc(-c2ccccc2)n1`: the activation was 0.83% (inactive).
On to `CCC(C(=O)N1CCN(S(=O)(=O)c2sc(C(=O)O)c(C)c2C(=O)O)CC1)c1ccccc1` (stereo not given), for which the activation was 5.73% (inactive).
To `COc1cccc(N(CC(=O)N2CCc3ccccc3C2)S(C)(=O)=O)c1` belongs -6.56% (inactive).
For `O=C(Cc1ccccc1Cl)N1CCN(c2ccccn2)CC1` the value was -0.15% (inactive); for `Cc1nn(Cc2ccc(F)cc2)c(C)c1NC(=O)c1noc2c1CCc1ccccc1-2`, -7.62% (inactive); for `CCc1nn(CCCC(=O)NCc2ccc(C)cc2)c(=O)c2cc3occc3n12`, 2.21% (inactive).
With `Cc1nn(C)c(C(=O)NNC(=S)NC2CCCCC2)c1Cl`, the activation is -3.58% (inactive).
Regarding `CCNC(=O)CC1C(=O)N(c2ccc(F)cc2)C(=O)N1Cc1cccs1` (stereo not given), the activation is -0.18% (inactive).
Consider `CC(C)(C)n1nnnc1C(c1ccc2ncccc2c1)N1CCSCC1` (stereo not given), for which the activation was -6.68% (inactive).
In the case of `COC(=O)CNC(=O)c1ccccc1F`, the activation was 22.4% (active).
As for `CSCC(=O)N1CCCC(C(=O)c2cc(F)ccc2F)C1` (stereo not given), the activation was -4.39% (inactive).
In the case of `Cc1ccc(S(=O)(=O)N(Cc2ccccc2)c2ccccn2)cc1[N+](=O)[O-]`, the activation was -10.1% (inactive).
`COCCCNCC(=O)Nc1sc(C)c(C)c1C(=O)OC`: the activation was 12.8% (inactive).
For `Cc1ccc(C(c2sc3nc(C)nn3c2O)N2CCN(c3ccc(F)cc3)CC2)cc1` (stereo not given) the value was 42.2% (active); for `CN1CCC(=NNC(=O)CN(c2cccc(Cl)c2)S(C)(=O)=O)CC1`, 7.47% (inactive); for `CCCc1nc(-c2cc3cc(C)ccc3[nH]c2=O)no1`, 25% (active).
With `CCCCNC(=O)c1ccccc1NC(=O)C1=C(C)OCCS1`, the activation is -4.46% (inactive).
Consider `CCN(CC)S(=O)(=O)c1cc([N+](=O)[O-])ccc1N=Nc1c(O)n(C)c2ccccc12`, for which the activation was -2.02% (inactive).
On to `Cc1cccc(Nc2nc(-c3ccccc3)cs2)n1`, for which the activation was 22.1% (active).
For the molecule `Cc1ccc(C(C(=O)NCc2ccco2)N(CC2CCCO2)C(=O)Cn2nnc3ccccc32)cc1` (stereo not given), the activation was -1.09% (inactive).
Consider `COc1cc(OC)c(NC(=O)C2CCCN2C(=O)OCc2ccccc2)cc1Cl` (stereo not given), for which the activation was 2.68% (inactive).
`CCCC(C)NC(=O)C1CCN(C(=O)C2CC(=O)N(c3ccc(C)cc3)C2)CC1` (stereo not given): the activation was 1.21% (inactive).
Take `CC(=O)Nc1ccc(S(=O)(=O)NCCc2ccccc2)cc1`: the activation was -2.74% (inactive).
Turning to `Cc1nc2sc(C(c3ccco3)N3CCC4(CC3)OCCO4)c(O)n2n1` (stereo not given), the activation is 5.68% (inactive).
Turning to `CCCCNC(=O)N(O)C1N(/N=C/c2ccccc2O)C(=S)SC1(C)C` (stereo not given), the activation was -0.6% (inactive).
Take `CC(N)C12CC3CC(CC(O)(C3)C1)C2` (stereo not given): the activation is -3.44% (inactive).
As for `CC(C)C(=O)N1CCN(CCN=CC2=C(O)CC(c3ccco3)CC2=O)CC1` (stereo not given), the activation is 18.8% (active) and 2.37% (inactive).
Turning to `O=C(NNS(=O)(=O)c1c(F)cc(F)c(Cl)c1F)C12CC3CC(CC(C3)C1)C2`, the activation was -0.38% (inactive).
For `Cc1c(C(=O)Nc2cccc(-c3nnc4n3CCCCC4)c2)oc2ccccc12`, the activation was -11.2% (inactive).
To `COc1ccccc1-n1c(SCC(=O)O)nc2sc3c(c2c1=O)CCC3` belongs 1.79% (inactive); to `COCCNC(=O)c1onc(CSc2cccc(C)c2)c1C(=O)O`, -3.85% (inactive).
Consider `CC(=O)c1c(C)[nH]c(C(=O)NCc2ccc(C)cc2)c1C`, for which the activation is 11.5% (inactive).
Take `CCCCOP(=O)(c1ccc(N(C)C)cc1)C(O)c1cc(OC)ccc1OC` (stereo not given): the activation is 4.18% (inactive).
As for `CCCCN(CC)CCNC(=O)c1[nH]c(C)c(C(C)=O)c1C`, the activation is -11.2% (inactive).
For `CCOC(=O)c1ccc2c(c1)nc(SCC(=O)NC(C)C)n2CC`, the activation is 0.07% (inactive).
On to `Cc1cc(C)c2nc(N(CCN(C)C)C(=O)/C=C/c3cccs3)sc2c1`, for which the activation was 18.8% (active).
As to `COc1cc(C(=O)NC2CCN(C)CC2)ccc1Nc1ncc2c(n1)N(C1CCC(O)CC1)CCC(=O)N2C` (stereo not given), the activation was -2.26% (inactive).
As to `CN(CC(=O)Nc1c(Cl)cccc1Cl)C(=O)CNC(=O)C1CCCCC1`, the activation is 7.43% (inactive).
Take `Cc1cccc(-n2nc3c(c2NC(=O)c2cc4ccccc4o2)CS(=O)(=O)C3)c1`: the activation was 0.74% (inactive).
For the molecule `CCn1c(CNC(=O)c2ccco2)nnc1SCC(=O)Nc1cccc(F)c1`, the activation is -8.95% (inactive).
To `O=C(NC1CCCCC1)C1CCC(CNS(=O)(=O)c2ccccc2)CC1` (stereo not given) belongs -2.41% (inactive); to `CC(C)(C)NC(=O)CN(C(=O)c1csnn1)c1ccccc1-c1ccccc1`, -2.48% (inactive).
For the molecule `C[C@@H]1CC[C@]2(O[C@@H](CCO)C[C@H](O)[C@H]2O)O1`, the activation was 3.31% (inactive).
As to `CCCCn1nc(C(=O)OCC(=O)Nc2sccc2C(N)=O)c2ccccc2c1=O`, the activation was -5.8% (inactive).
For the molecule `c1ccc(CCc2ccccn2)cc1`, the activation was -5.1% (inactive).
To `CCCCn1c(N)c(N(CCC(C)C)C(=O)CC2OC(=O)c3ccccc32)c(=O)[nH]c1=O` (stereo not given) belongs -2.77% (inactive); to `O=C(Cn1[nH]c(=O)c2ccccc2c1=O)Nc1cccc(-c2nnc3n2CCCCC3)c1`, 22.3% (active); to `Cc1ccc2nc3c(cc(C(=O)NCCc4ccccc4)c(=N)n3CC3CCCO3)c(=O)n2c1` (stereo not given), 2.81% (inactive).
On to `COc1cccc(N(CC(=O)NC2CCCCCC2)S(=O)(=O)c2ccccc2)c1`, for which the activation is -3.45% (inactive).
`O=C(Nc1ccc(Cl)cn1)Nc1cccs1`: the activation was 29.7% (active).
As for `C/C(=N\NC(=S)NC(C)C)c1ccc(C(C)(C)C)cc1`, the activation is 8.71% (inactive).
To `Cc1ccc(S(=O)(=O)N(C)C)cc1NC(=O)COC(=O)/C=C/c1cccs1` belongs 1.46% (inactive); to `O=C(CCN1C(=O)[C@@H]2Cc3ccccc3CN2C1=O)NCc1ccccc1`, 21.5% (active).
With `Cc1ccc(Br)c(NS(=O)(=O)c2cccc(C(=O)N3CCNC(=O)C3)c2)c1`, the activation was -1.57% (inactive).
Turning to `COc1ccc(NS(=O)(=O)c2ccc(C)c(C(=O)N(C)Cc3ccc(OC)cc3OC)c2)cc1`, the activation is -3.1% (inactive).
To `CC(C)(C)NC(=O)CN(C(=O)c1ccc(Cl)nc1)c1cccc2ccccc12` belongs 22.9% (active).
For `CCN(Cc1nc2ccccc2c(=O)[nH]1)Cc1cc(=O)oc2cc(C)c(C)cc12` the value was -12.3% (inactive).
Take `Cc1ccc2[nH]c(=O)c(CN(C)S(=O)(=O)c3cccc4nonc34)cc2c1`: the activation is 4.24% (inactive).
Take `CCC(C(=O)NCc1ccc(OC)cc1)n1nc(C)n2c(cc3occc32)c1=O` (stereo not given): the activation was 18.4% (active).
